Experimental data published in ChEMBL document CHEMBL2040755, “Diverse combinatorial design, synthesis and in vitro evaluation of new HEPT analogues as potential non-nucleoside HIV-1 reverse transcription inhibitors” (Eur J Med Chem, 2012).
≈ marks a conversion by molar mass, not a printed value.

Assays:
[1] = test system: Human immunodeficiency virus 1; experiment: Antiviral activity against HIV1 NL4-3 infected in human MT4 cells assessed as inhibition of virus-induced cytopathic effect after 5 days; format: functional, organism-based; settings: Human immunodeficiency virus 1, NL4-3, MT4, 120 h
Procedure, shortened: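 HIV-1 NL4-3 titered in MT-4 cells after acute infection. Infected cells were exposed to various concentrations of compound and grown 5 days. Protection from virus-induced cytopathic effect was read as viable cell number by tetrazolium (MTT) colorimetry, giving EC50.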

[2] = Cytotoxicity against human MT4 cells after 5 days by MTT assay; format: cell-based
Procedure, shortened: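 Uninfected MT-4 cells exposed to various compound concentrations and allowed to proliferate 5 days. Viable cells quantified by tetrazolium-based colorimetric (MTT) method to give CC50.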

[3] = Selectivity index, ratio of CC50 for human MT4 cells to EC50 for HIV1 NL4-3; format: toxicity, cell-based; settings: read-out: Ratio CC50/EC50
Procedure, shortened: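 SI taken as CC50 in uninfected MT-4 cells over EC50 against HIV-1 NL4-3. Both came from parallel 5-day MTT viability read-outs, in mock-infected and in infected cells exposed to various compound concentrations.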

[4] = test system: Human immunodeficiency virus 1; experiment: Ratio of HEPT EC50 to compound EC50 for HIV1 NL4-3; format: functional

Cc1c(Sc2c(Cl)cccc2Cl)n(COCC[Si](C)(C)C)c(=O)[nH]c1=O
EC50 [1]: > 21.3 µM | CC50 at 120 h [2]: 9.2 µg/mL (≈ 21.2 µM)

Cc1c(Sc2ccccc2)n(COCCO)c(=O)[nH]c1=O [HEPT]
EC50 [1]: 3.28 µM | CC50 at 120 h [2]: > 25 µg/mL | selectivity ratio [3]: > 25

CCOCn1c(Sc2c(Cl)cccc2Cl)c(C)c(=O)[nH]c1=O
EC50 [1]: 4.7 µM | CC50 at 120 h [2]: > 25 µg/mL | selectivity ratio [3]: > 15

Cc1c(Sc2cccc(N)c2)n(COCC[Si](C)(C)C)c(=O)[nH]c1=O
EC50 [1]: 1.15 µM | CC50 at 120 h [2]: > 25 µg/mL | selectivity ratio [3]: > 57

Cc1c(Sc2ccccc2)n(COCC[Si](C)(C)C)c(=O)[nH]c1=O
EC50 [1]: > 27.3 µM | CC50 at 120 h [2]: 9.9 µg/mL (≈ 27.2 µM)

CCOCn1c(Sc2ccccc2)c(C)c(=O)[nH]c1=O
EC50 [1]: 0.086 µM | CC50 at 120 h [2]: > 25 µg/mL | selectivity ratio [3]: > 1000 | Ratio EC50 [4]: 38

Cc1ccc(C)c(Cn2c(Sc3cccc(N)c3)c(C)c(=O)[nH]c2=O)c1
EC50 [1]: 5.2 µM | CC50 at 120 h [2]: > 25 µg/mL | selectivity ratio [3]: > 13

CCOCn1c(Sc2cccc(Cl)c2)cc(=O)[nH]c1=O
EC50 [1]: > 80 µM | CC50 at 120 h [2]: > 25 µg/mL

CCOCn1c(Sc2cccc(N)c2)cc(=O)[nH]c1=O
EC50 [1]: > 85 µM | CC50 at 120 h [2]: > 25 µg/mL

CCOCn1c(Sc2cccc(N)c2)c(C)c(=O)[nH]c1=O
EC50 [1]: 1.3 µM | CC50 at 120 h [2]: > 25 µg/mL | selectivity ratio [3]: > 63

CCOCn1c(Sc2ccccc2)c(C)c(=S)[nH]c1=O
EC50 [1]: 1.9 µM | CC50 at 120 h [2]: 2.38 µg/mL (≈ 7.72 µM) | selectivity ratio [3]: > 4

CCOCn1c(Sc2cccc(Cl)c2)c(C)c(=S)[nH]c1=O
EC50 [1]: > 4.96 µM | CC50 at 120 h [2]: 1.7 µg/mL (≈ 4.96 µM)

Cc1ccc(C)c(Cn2c(Sc3cccc(Cl)c3)c(C)c(=O)[nH]c2=O)c1
EC50 [1]: 0.868 µM | CC50 at 120 h [2]: 13.6 µg/mL (≈ 35.2 µM) | selectivity ratio [3]: > 40

Cc1ccc(C)c(Cn2c(Sc3ccccc3)cc(=O)[nH]c2=O)c1
EC50 [1]: > 74 µM | CC50 at 120 h [2]: > 25 µg/mL

O=C1Nc2ccc(Cl)cc2[C@@](C#CC2CC2)(C(F)(F)F)O1 [EFAVIRENZ]
CC50 at 120 h [2]: > 1 µg/mL

C[Si](C)(C)CCOCn1c(Sc2cccc(Cl)c2)cc(=O)[nH]c1=O
EC50 [1]: > 30 µM | CC50 at 120 h [2]: 11.6 µg/mL (≈ 30.1 µM)

Cc1ccnc2c1NC(=O)c1cccnc1N2C1CC1 [NEVIRAPINE]
CC50 at 120 h [2]: > 5 µg/mL

Cc1cn([C@H]2C[C@H](N=[N+]=[N-])[C@@H](CO)O2)c(=O)[nH]c1=O [ZIDOVUDINE]
EC50 [1]: 0.004 µM | CC50 at 120 h [2]: > 1 µg/mL | selectivity ratio [3]: > 1000

Cc1c(Sc2cccc(Cl)c2)n(COCC[Si](C)(C)C)c(=O)[nH]c1=O
EC50 [1]: > 24.9 µM | CC50 at 120 h [2]: 9.9 µg/mL (≈ 24.8 µM)

Cc1ccc(C)c(Cn2c(Sc3c(Cl)cccc3Cl)c(C)c(=O)[nH]c2=O)c1
EC50 [1]: > 59 µM | CC50 at 120 h [2]: > 25 µg/mL

Cc1ccc(C)c(Cn2c(Sc3cccc(Cl)c3)cc(=O)[nH]c2=O)c1
EC50 [1]: > 67 µM | CC50 at 120 h [2]: > 25 µg/mL

C[Si](C)(C)CCOCn1c(Sc2cccc(N)c2)cc(=O)[nH]c1=O
EC50 [1]: > 68 µM | CC50 at 120 h [2]: > 25 µg/mL

C[Si](C)(C)CCOCn1c(Sc2c(Cl)cccc2Cl)cc(=O)[nH]c1=O
EC50 [1]: > 25.2 µM | CC50 at 120 h [2]: 10.6 µg/mL (≈ 25.3 µM)

C[Si](C)(C)CCOCn1c(Sc2ccccc2)cc(=O)[nH]c1=O
EC50 [1]: > 71 µM | CC50 at 120 h [2]: > 25 µg/mL

Cc1c(Sc2cccc(Cl)c2)n(COCCO)c(=O)[nH]c1=O
EC50 [1]: 1.2 µM | CC50 at 120 h [2]: > 25 µg/mL | selectivity ratio [3]: > 60

Cc1ccc(C)c(Cn2c(Sc3ccccc3)c(C)c(=O)[nH]c2=O)c1
EC50 [1]: 3.57 µM | CC50 at 120 h [2]: > 25 µg/mL | selectivity ratio [3]: > 20

CCOCn1c(Sc2cccc(Cl)c2)c(C)c(=O)[nH]c1=O
EC50 [1]: 0.046 µM | CC50 at 120 h [2]: > 25 µg/mL | selectivity ratio [3]: > 1670 | Ratio EC50 [4]: 67

CCOCn1c(Sc2ccccc2)cc(=O)[nH]c1=O
EC50 [1]: > 90 µM | CC50 at 120 h [2]: > 25 µg/mL

Cc1ccc(C)c(Cn2c(Sc3cccc(N)c3)cc(=O)[nH]c2=O)c1
EC50 [1]: > 71 µM | CC50 at 120 h [2]: > 25 µg/mL

CCOCn1c(Sc2c(Cl)cccc2Cl)cc(=O)[nH]c1=O
EC50 [1]: > 72 µM | CC50 at 120 h [2]: > 25 µg/mL

Cc1ccc(C)c(Cn2c(Sc3c(Cl)cccc3Cl)cc(=O)[nH]c2=O)c1
EC50 [1]: > 61 µM | CC50 at 120 h [2]: > 25 µg/mL
